Assay outcomes: PubChem BioAssay, several laboratories
A selection: hits, their analogues and other compounds. The true share with any hit is near 3.5%.
Pf gamet viab: late stage P. falciparum gametocyte viability inhibitors, primary screen, ATP luminescence, HTS; P. falciparum stage V gametocytes, 24 h; inhibition, % at 10.9 µM; actives 0.065% (n = 150,000); AID 743093, 2013;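 active = inhibition above the mean plus 3 SD of compounds within the control limits, set per campaign, cut at about 38% in these data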;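 note: 0% = DMSO wells and 100% = medium only without gametocytes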
APP 5'UTR act: activators of APP 5'UTR luciferase reporter, primary screen, SH-SY5Y cells; SH-SY5Y APP 5'UTR luciferase reporter, luminescence; zero percent = DMSO vehicle wells; activation, % at 2 µM; actives 1% (n = 190,000);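 active = activation above a set limit, based on mean plus 3 SD of controls, cut at about 140% in these data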
FLuc stim CS: FLuc activators, initial screening, artefact control for FLuc-dependent activation tests, biochemical, ATPlite luminescence; activation factor at 10 µM; Luciferin 4-monooxygenase (Photinus pyralis), P08659; 200,000 tested, under 10 active; ATPlite luciferase biochemical, 10 min; 0 = ATP-free wells, 1 = DMSO control;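 active = luciferase activation factor, scaled between plate controls, of at least 2 with compound at 10 µM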
Target sequence (P08659 whole entry, looked up): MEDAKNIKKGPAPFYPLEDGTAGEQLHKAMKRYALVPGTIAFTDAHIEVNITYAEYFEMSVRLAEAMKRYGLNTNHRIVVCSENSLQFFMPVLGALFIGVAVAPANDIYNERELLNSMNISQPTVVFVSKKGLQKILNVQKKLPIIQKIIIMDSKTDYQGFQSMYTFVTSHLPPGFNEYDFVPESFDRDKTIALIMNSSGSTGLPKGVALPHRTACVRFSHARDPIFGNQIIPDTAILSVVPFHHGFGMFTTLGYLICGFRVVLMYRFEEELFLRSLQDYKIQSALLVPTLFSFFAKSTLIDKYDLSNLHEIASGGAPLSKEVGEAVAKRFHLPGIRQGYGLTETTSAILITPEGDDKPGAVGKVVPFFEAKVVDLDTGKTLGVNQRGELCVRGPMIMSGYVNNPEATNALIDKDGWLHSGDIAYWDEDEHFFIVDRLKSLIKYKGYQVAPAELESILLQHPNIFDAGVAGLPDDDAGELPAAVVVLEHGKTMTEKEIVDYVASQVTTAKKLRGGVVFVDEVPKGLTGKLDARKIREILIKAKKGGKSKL
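System: cell-free luciferase reagent; medium: PBS as buffer for the ATP substrate; doses: test compounds dosed from 2 mM stocks in 100% DMSO; incubation: 10 min, room temperature; measured by: luminescence from luciferase reaction; read-out: luciferase activation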
FLuc inhib CS: firefly luciferase enzyme inhibitors, primary screen, artefact control for luciferase-based inhibitor screens, biochemical, luminescence, ATPLite; Luciferin 4-monooxygenase (Photinus pyralis), P08659; 10 min; inhibition, % at 10 µM; actives 1.5% (n = 200,000); AID 1006, 2008;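 active = inhibition above about 50% when tested at 10 µM, limit read from the data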
STAT1 activator: STAT1 signaling activators, primary screen, cell-based, HTS, luciferase reporter | NIH 3T3 STAT1-luciferase reporter, IFN-gamma, luminescence; 100% = IFN-gamma alone, no compound | actives 2.6% (n = 200,000) | AID 932, 2007 | activation (% of control), % at 5.5 µM;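 active = activation above the screen-wide mean activation plus 3 SD, cut at about 130% in these data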;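 note: raw ratio to IFN-gamma control signal so 100% means no change and 0% no light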
NF-kB expr up: activators of NF-kB expression in neurons, primary screen, cell-based, HTS | human neuronal cells, NF-kB reporter expression; hits give high values | fold change at 12.5 µM | actives 1.6% (n = 190,000) | AID 1239, 2008; in the data active = fold change above about 3.3
STAT1 activ conf: STAT1 signaling activators, confirmation, cell-based, HTS, luciferase reporter; shares compounds with STAT1 activator; NIH 3T3 STAT1-luciferase reporter, IFN-gamma potentiation, luminescence; 100% = IFN-gamma EC80 alone, no compound; activation (% of control), % at 5.7 µM; actives 97% (n = 1,200);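 active = activation above a set limit carried over from the earlier primary STAT1 screen, cut at about 140% in these data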;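 note: simple ratio to median IFN-gamma plus DMSO wells so 0% means no light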
NFkB act STAT1ct: NF-kB reporter activators, TNF-alpha stimulated, counter-screen for STAT1 activator project, cell-based, HEK293T, luciferase luminescence; activation (% of control), % at 5.7 µM; actives 43% (n = 1,200); shares compounds with STAT1 activator; 100% = TNF-alpha with vehicle only;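 active = activation above the mean of solvent-only control wells plus 3 SD, set per campaign, cut at about 130% in these data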;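 note: TNF-alpha given at a submaximal dose yielding about 80% of full reporter signal; values are well signal over median control so 100% means no change and 0% no light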
STAT3 act STAT1c: STAT3 reporter activation by STAT1 hits, confirmation, counter-screen for STAT1 activator project, U3A cells, luciferase, luminescence | shares compounds with STAT1 activator | IL-6; cells lack STAT1; 100 = IL-6 alone, no compound effect | activation (% of control), % at 5.7 µM | actives 46% (n = 1,200) | AID 1316, 2008;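 active = activation above the solvent-only control well mean plus 3 SD, set per plate batch, cut at about 110% in these data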;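 note: 0% = no luminescence and 100% = median IL-6 plus DMSO wells; higher means more STAT3 reporter activation so hits are non-selective activators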
Numbers without * were called inactive; . = no result shown.

SMILES	Pf gamet viab	APP 5'UTR act	FLuc stim CS	FLuc inhib CS	STAT1 activator	NF-kB expr up	STAT1 activ conf	NFkB act STAT1ct	STAT3 act STAT1c
CC(Oc1ccccc1)C(=O)NNS(=O)(=O)c1ccc([N+](=O)[O-])cc1 (stereo unspecified)	6	7	1.1	-8	88	1.3	.	.	.
CCC(=O)Nc1ccc(C(=O)N/N=C/c2ccccc2[N+](=O)[O-])cc1	.	30	1	-2	103	0.92	.	.	.
C=CCc1cccc2cc(C(=O)NCc3cccnc3)c(=O)oc12	.	-1	1	-4	96	1	.	.	.
O=[N+]([O-])c1ccccc1-c1nc(-c2ccc(Br)o2)no1	9	160*	0.8	20	170*	0.99	200*	132	137*
CCn1cnc2sc(-c3ccccc3)cc2c1=O	.	182*	0.7	28	158*	5.4*	205*	130	109
N/C(=N\OC(=O)c1ccc(F)cc1)c1ccccc1	.	94	0	97*	157*	3.5*	196*	128	116*
CCCOC(=O)c1ccc(-c2ccc(C=O)o2)cc1	-4	105	0.9	10	162*	4.8*	217*	132	104
CC1=NN(C(N)=S)C(=O)C1N=Nc1ccc(Br)cc1 (stereo unspecified)	21	.	.	.	.	.	.	.	.
Cc1ccc(C(=O)CCNc2ccc(Br)cc2)o1	.	31	1	-1	115	1.3	.	.	.
CCc1cc(-c2n[nH]c(C)c2Oc2ccc(C(C)C)cc2)c(O)cc1O	-5	3	1.1	-7	104	0.96	.	.	.
COc1ccccc1/C=C/C(=O)OCC(=O)c1c(N)n(C)c(=O)n(C)c1=O	1	-3	1.1	-7	97	1.2	.	.	.
CC(=O)Oc1ccc(/C=N/NC(=S)Nc2ccccc2)cc1	.	50	0.9	6	160*	5.3*	209*	128	94
CCN(CC)c1ccc2cc(-c3nnc(-c4ccccc4)o3)c(=O)oc2c1	.	19	1	5	155*	1.3	185*	137*	126*
O=C(Nc1ccc(Oc2ccccc2)cc1)C1CC1	-8	26	1	0	105	1.1	.	.	.
O=C(Nc1nc(-c2nc3ccccc3s2)cs1)C1CC1	.	238*	0.5	54*	162*	5.7*	227*	128	117*
CC(C)c1onc(C(=O)Nc2cccc(Cl)c2)c1[N+](=O)[O-]	.	17	1	-2	93	0.91	.	.	.
O=C(N/N=C/c1ccccc1F)c1csc2c1CCCC2	-7	33	0.5	46	157*	4*	217*	120	105
CC(C)(C)n1ncc2c(=O)n(CC(=O)NCc3ccc(F)cc3)cnc21	.	169*	0.6	36	160*	3.5*	199*	119	127*
NC(=O)CSc1nc2ccc([N+](=O)[O-])cc2[nH]1	.	1	1	-1	98	0.95	.	.	.
COc1ccc(NC(=O)Nc2ccc(Br)cn2)cc1	-7	94	1	-1	169*	2.2	160*	120	91
CC(=O)C1=C(O)C(=O)N(c2ccc(S(=O)(=O)Nc3nccs3)cc2)C1c1ccc(F)cc1 (stereo unspecified)	8	.	.	.	.	.	.	.	.
